Each block holds one compound with its values, some of them ahead of it.
What was measured:
GST-DUSP5 = target: T1, GST-DUSP5 (Homo sapiens, UniProt Q16690); test: Prestwick drug library pNPP enzyme assay screen; assay type: biochemical; settings: 50 μM drug, 5 mM pNPP
T1 sequence (Q16690 178-319 limits assumed): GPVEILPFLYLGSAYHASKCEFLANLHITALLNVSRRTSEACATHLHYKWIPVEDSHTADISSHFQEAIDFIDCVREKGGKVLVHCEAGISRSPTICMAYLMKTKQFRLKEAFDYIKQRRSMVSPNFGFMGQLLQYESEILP

Nephelometry = assay type: physicochemical; settings: assay buffer pH 7.5 without vs with 1 mM DTT
How it was run: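 Aggregation was tested in 96-well plates using substrate-free assay buffer at pH 7.5, without or with 1 mM DTT. Serially diluted compound was added to give final concentrations of 1–100 μM or 1–300 μM, depending on compound.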

DUSP5 PD [1] = target: T2, DUSP5 PD (Homo sapiens, UniProt Q16690); test: Spectral analysis of other xanthene dyes binding to DUSP5 PD protein; settings: 4 μM compound, 4 μM protein
T2 sequence (Q16690 178-319 limits assumed): T1 sequence (Q16690 178-319 limits assumed)
How it was run: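 Each test compound at 4 μM in assay buffer, without or with 1 mM DTT, in 2 mL quartz cuvettes. Absorbance was scanned at 1 nm intervals from 400 to 600 nm. DUSP5 PD was then added to a final 4 μM and the sample rescanned. Blanks were buffer with or without DTT, plus buffer with 4 μM protein. Spectra without protein were subtracted from spectra with protein to give difference spectra.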

DUSP5 PD [2] = target: T2, DUSP5 PD; test: Reaction progress curve analysis of irreversible DUSP5 PD inactivation; assay type: biochemical
[3] = target: T3, GST-DUSP5 (full length DUSP5, pERK substrate) (Homo sapiens, UniProt Q16690); test: In vitro ERK dephosphorylation Western blot assay; assay type: biochemical; settings: non-cell based western blot
T3 sequence (Q16690 1-384): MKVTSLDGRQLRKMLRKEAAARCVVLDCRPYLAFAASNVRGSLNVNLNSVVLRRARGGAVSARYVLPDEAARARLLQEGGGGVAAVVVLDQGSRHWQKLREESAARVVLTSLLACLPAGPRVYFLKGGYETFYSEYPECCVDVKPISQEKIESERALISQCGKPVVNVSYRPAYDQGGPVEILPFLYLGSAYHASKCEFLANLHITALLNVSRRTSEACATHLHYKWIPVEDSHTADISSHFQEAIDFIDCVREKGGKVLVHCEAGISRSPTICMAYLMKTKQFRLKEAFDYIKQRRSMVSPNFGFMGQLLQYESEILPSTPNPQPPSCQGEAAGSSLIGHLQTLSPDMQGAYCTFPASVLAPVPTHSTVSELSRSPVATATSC

DUSP5 PD [4] = target: T2, DUSP5 PD; test: Binding of rose bengal to DUSP5 PD by UV-Vis spectral titration; settings: read-out: Kd for binding to DUSP5; as printed in abstract/highlights
How it was run: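 Final protein was 0, 1.0, 2.0 and 3.0 μM with 1.08 μM compound, or 0–2.5 μM in 0.5 μM steps with 3.25 or 6.5 μM compound. Absorbance differences were fitted hyperbolically (equation 8) against total protein to obtain Absmax. Fractional absorbance was plotted versus total protein.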

DUSP5 PD [5] = target: T2, DUSP5 PD; test: Incandescent bulb kinetic studies, noncompetitive inhibition models; assay type: biochemical
How it was run: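 DUSP5 PD (final 1 μM) in 100 mM Tris pH 7.5, 100 mM NaCl, 5 mM MgCl2, 1 mM DTT, precooled to 4°C. Incubated in glass tubes with test compound (1 mM aqueous stock, light-protected), either light-limited or under incandescent illumination. Substrate was 3, 9 or 27 mM pNPP, with pNPP-only background subtraction. Initial velocities came from linear fits of p-nitrophenolate (ε 18,000). Fits were global noncompetitive models: a single Ki (equation 6), or slope Kis and intercept Kii (equation 7).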

DUSP5 PD [6] = target: T2, DUSP5 PD; test: Headspace gas sparging kinetic studies; assay type: biochemical; settings: 1 μM rose bengal, illuminated 15 min
How it was run: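 Borosilicate tubes held 4 mL assay buffer with 1 μM DUSP5 PD, without or with 1 μM test compound. They were prepared shielded from light, stoppered and kept on ice. Ultrapure air, nitrogen or oxygen was passed through the headspace at 2.5 L/min by needle. Controls: enzyme without compound under room air. After illumination, pNPP hydrolysis was read at 405 nm every 30 s for 10 min at 25°C in 96-well plates, background-subtracted and converted to p-nitrophenolate.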

DUSP5 PD [7] = target: T2, DUSP5 PD; test: LED illumination kinetic studies; assay type: biochemical; settings: 555 nm LED, 30 min, 825 lux
How it was run: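 Samples of 4 mL containing 1 μM DUSP5 PD and 0, 1, 2 or 3.5 μM test compound were prepared at 20°C under <1 lux. They were then treated for 30 min, illuminated or light-shielded. Aliquots of 190 μL were started with pNPP (final 0, 3, 9, 27 mM), four replicates each, plated under <1 lux. A405 was read every 30 s for 10 min at 25°C. Initial velocities were globally fitted to the noncompetitive models (equations 6, 7).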

[8] = without DTT, fit of kobs replot to equation 4 (Fig. 5c/6c)

Compound: O=C([O-])c1ccccc1-c1c2cc(Br)c(=O)cc-2oc2[c]([Hg+])c([O-])c(Br)cc12.[Na+].[Na+].[OH-] [Merbromin, 2’,7’-dibromo-5’-[hydroxy-mercurio]-fluorescein]
effect of DTT addition on compound aggregation (Nephelometry): little effect
spectral shift upon addition of DUSP5 PD protein (DUSP5 PD [1]; with 1 mM DTT): blunted
spectral shift upon addition of DUSP5 PD protein (DUSP5 PD [1]; without DTT): largest spectral shift
inhibitory activity with DUSP5 in library screen (GST-DUSP5): showed inhibitory activity
Inhibitor mechanism (irreversible inactivation) (DUSP5 PD [2]; with 1 mM DTT): single-step
kinact/KI (slope of linear fit) (DUSP5 PD [2]; with 1 mM DTT, fit shown in Fig. 5c/6c): 6.0 M⁻¹ s⁻¹
kinact/KI (DUSP5 PD [2]; with 1 mM DTT, summary of data sets (Table 2)): 6.22 ± 0.74 M⁻¹ s⁻¹
kinact/KI (slope from the data fit) (DUSP5 PD [2]; with DTT, Fig. 5c): 6.0 M⁻¹
fold decrease of kinact/KI in the presence of DTT (DUSP5 PD [2]; with vs without DTT): 7.6 fold
Inhibitor mechanism (irreversible inactivation) (DUSP5 PD [2]; without DTT): two-step
Ki (DUSP5 PD [2]; [8]): 33000 nM
kinact (DUSP5 PD [2]; [8]): 0.0014 s⁻¹
kinact/KI (DUSP5 PD [2]; without DTT, fit shown in Fig. 5c/6c): 42.4 M⁻¹ s⁻¹
kinact/KI (DUSP5 PD [2]; without DTT, summary of data sets (Table 2)): 47.08 ± 4.66 M⁻¹ s⁻¹
kinact/KI (DUSP5 PD [2]; without DTT, summary of data sets (Table 2), listed as merbromin): 47 M⁻¹ s⁻¹
rank in secondary assay of pERK dephosphorylation among 8 screen hits [3]: most potent inhibitor

Compound: COc1cc(NC(C)CCCN)c2ncccc2c1 (centres unmarked) [Primaquine diphosphate]
inhibitory activity with DUSP5 in library screen (GST-DUSP5): showed inhibitory activity

Compound: CC[N+](C)(CC)CCC[n+]1c(-c2ccccc2)c2cc(N)ccc2c2ccc(N)cc21.[I-].[I-] [Propidium iodide]
inhibitory activity with DUSP5 in library screen (GST-DUSP5): showed inhibitory activity

Compound: Anthracin
inhibitory activity with DUSP5 in library screen (GST-DUSP5): showed inhibitory activity

Compound: Cyanocobalamin
inhibitory activity with DUSP5 in library screen (GST-DUSP5): showed inhibitory activity

Results, then the compound that gave them:

inhibitory activity with DUSP5 in library screen (GST-DUSP5): showed inhibitory activity
Compound: CN(C)[C@@H]1C(O)=C(C(=O)NCNCCCC[C@H](N)C(=O)O)C(=O)[C@@]2(O)C(O)=C3C(=O)c4c(O)cccc4[C@@](C)(O)[C@H]3C[C@@H]12 [Lymecycline]

Kd (DUSP5 PD [4]): 690 nM
Kii, intercept inhibition constant (two Ki noncompetitive model, equation 7) (DUSP5 PD [5]; 15 min dark incubation): 2250 ± 100 nM
Kii, intercept inhibition constant (two Ki noncompetitive model, equation 7) (DUSP5 PD [5]; 15 min light exposure): 550 ± 20 nM
steady-state inhibition mechanism (DUSP5 PD [5]; vs pNPP): noncompetitive inhibitor
DUSP5 PD enzyme activity, oxygen-gassed vs other conditions (DUSP5 PD [6]): significantly lower activities
DUSP5 PD enzyme velocity, nitrogen-gassed vs compressed air or oxygen (DUSP5 PD [6]): significantly higher velocities
Ki of LED-illuminated samples relative to samples incubated in the dark (DUSP5 PD [7]): about half
Compound: O=C(O)c1c(Cl)c(Cl)c(Cl)c(Cl)c1-c1c2cc(I)c(=O)c(I)c-2oc2c(I)c(O)c(I)cc12 [Rose Bengal, 4,5,6,7-tetrachloro-2’,4’,5’,7’-tetraiodofluorescein]

inhibitory activity with DUSP5 in library screen (GST-DUSP5): showed inhibitory activity
Compound: O.O=C1C(O)=C(O)C(=O)C(O)=C1O [Tetrahydroxy 1,4-quinone monohydrate]
